From publication PMC4463842 (Molecular Medicine Reports, 2015)

Columns and labels:
[1] = molecular target: peptide-HLA-A*0201 complex (Homo sapiens, UniProt P04439, D140Y/D185E/D98H/E176V/E277Q/G131W/G231S/I119V/I121R/I166T/I218V/L300P/L318F/N151K/N90K/P208A/P217A/Q86G/Q94H/R138H/R169H/T345S); assay: BFA decay assay; assay type: binding; details: T2 cells loaded with 100 µM peptide, 37°C, time required for 50% reduction of the MFI value recorded at time 0
[2] = tested on: T2 cells pulsed with corresponding peptides; assay: LDH release cytotoxicity assay of peptide-specific CTLs; assay type: cell-based, human; details: effector to target cell ratio 100:1
How it was run: (§1)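 Effectors were CTLs from donor PBMCs after three rounds of peptide stimulation over 3 weeks. Targets were plated at 5,000/well at E:T 100:1, spun 250 × g 4 min, then co-cultured 4–6 h at 37°C, 5% CO2, in phenol red-free medium with 5% FBS. Supernatant LDH gave %cytotoxicity = (experimental − effector spontaneous − target spontaneous)/(target maximum − target spontaneous) ×100. Triplicate wells, three repeats.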

[3] = tested on: MCF-7 cells (HLA-A*0201+, EPS8+); assay: as above; assay type: cell-based, human; details: effector to target cell ratio 100:1, CTLs induced with peptide 10 µg/ml
How it was run: as §1

Sequence | DC50 [1] [h] | lysis rate of T2 cells loaded with the corresponding peptide ([2]; donor 1) [%] | lysis rate of T2 cells loaded with the corresponding peptide ([2]; donor 2) [%] | average lysis rate of MCF-7 cells ([3]; donor 1) [%] | average lysis rate of MCF-7 cells ([3]; donor 2) [%]
FLFTPLNMV [Peptide 360] | >8 |  |  |  | 
KLLDAKGKV [Peptide 92] |  | 45.41±4.16 | 35.23±1.50 | 51.28±1.54 | 54.22±3.01
ILDDIEFFI [Peptide 276] | 6 to 8 |  |  |  | 
QLAESVANV [Peptide 455] | >8 |  |  |  | 
